This is an account of results in BindingDB's records for doi:10.1021/jm00069a013 (University of North Carolina, 1993).

In general, IC50 refers to the point on the concentration scale where inhibition reaches its midpoint.

Where a name gives a salt, the structure may show the parent alone. A value given as a limit tells only on which side of the number the result lay.

Assay [1] is described as follows: Binding affinity against sigma receptor from guinea pig brain (minus cerebellum) homogenates, using [3H]ditolylguanidine (DTG) as radioligand. Put shortly:
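Competition binding with whole guinea pig brain (minus cerebellum) homogenates in 10 mM Tris-HCl without added cations. Nonspecific binding was defined by 10 μM haloperidol. Concentrations were tested in duplicate, with three replications. IC50 values came from curve fitting.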

A short description of assay [2]: Binding affinity against sigma receptor from guinea pig brain (minus cerebellum) homogenates, using the novel [3H]-(+/-)-4 as radioligand.

Take `C=CCN(CC=C)C1Cc2ccccc2C(c2ccccc2)C1` (stereo not drawn) [trans-Diallyl-(4-phenyl-1,2,3,4-tetrahydro-naphthalen-2-yl)-amine; hydrochloride]: the concentration for half-maximal inhibition (IC50) turned out to be 538 nM in assay [1] and 27 nM in assay [2]. In assay [1], `CN(C)C1Cc2ccccc2C(c2ccccc2)C1` (stereo not drawn) [cis-Dimethyl-(4-phenyl-1,2,3,4-tetrahydro-naphthalen-2-yl)-amine; hydrochloride] yielded an IC50 of 960 nM. The same measure, in the same setting: as for `C=CCN(C)C1Cc2ccccc2C(c2ccccc2)C1` (stereo not drawn) [trans-Allyl-methyl-(4-phenyl-1,2,3,4-tetrahydro-naphthalen-2-yl)-amine; hydrochloride], the figure is 1550 nM. The compound `NC1Cc2ccccc2C(c2ccccc2)C1` (stereo not drawn) [trans-4-Phenyl-1,2,3,4-tetrahydro-naphthalen-2-ylamine; hydrochloride] showed an IC50 in assay [1] of more than 10000 nM. On to `CCN(CC)C1Cc2ccccc2C(c2ccccc2)C1` (trans isomer), for which the half-inhibitory concentration (IC50) in assay [1] is 207 nM; in assay [2], 4.5 nM.

As to `CN(C)[C@H]1CCc2ccccc2[C@H]1c1ccccc1` [Dimethyl-(1-phenyl-1,2,3,4-tetrahydro-naphthalen-2-yl)-amine], the IC50 worked out at 3340 nM in assay [1] and 2760 nM in assay [2]. `C=CCNC1Cc2ccccc2C(c2ccccc2)C1` (stereo not drawn) [trans-Allyl-(4-phenyl-1,2,3,4-tetrahydro-naphthalen-2-yl)-amine; hydrochloride] registered an IC50 in assay [2] of 117 nM. In other words, the sub-micromolar range.
